Assay results published in ChEMBL document CHEMBL1124829, “Methylating agents as trypanocides” (1990).

Columns and labels:
Assay type in all cases: functional
Mus musculus [1] = assay: (§1) Mean life extension in mice bearing Trypanosoma rhodesiense, after ip administration at a dose of 0.2 mmol/kg; parameters: unit: days
Summary of the method: (§2)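 Female CD-1 mice, 6-8 weeks old, 25-35 g, infected ip with about 10^6 freshly isolated trypanosomes in PBSG. At day 3 post-infection they got a single ip dose, dissolved in 50 µL DMSO or in 0.5 mL PBSG adjusted to pH 7.4. Activity is the days of survival beyond vehicle-only controls, as the mean of 4 mice to the nearest day. Parasitemia was monitored to exclude toxic deaths.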

Mus musculus [2] = assay: Mean life extension in mice bearing Trypanosoma rhodesiense, after ip administration at a dose of 0.5 mmol/kg
Mus musculus [3] = assay: Mean life extension was determined in mice bearing Trypanosoma evansi (SN) after administration of 0.2 mmol/kg per dose
Summary of the method: (§3)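 Female CD-1 mice, 6-8 weeks old, were infected ip with about 10^6 cells in PBSG. When parasitemia reached about 10^8 cells/mL they got a single 0.2 mmol/kg dose in DMSO. The result is days survived beyond DMSO-only controls, as the mean of 4 animals to the nearest day with SE. Survival of 30 days or more was counted as cure.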

Mus musculus [4] = assay: Mean life extension was determined in mice bearing Trypanosoma evansi (SAK), after administration of 0.2 mmol/kg per dose; summary of the method: as §3
Mus musculus [5] = assay: Mean life extension was determined in mice bearing Trypanosoma equiperdum (1559), after administration of 0.2 mmol/kg per dose; summary of the method: as §3
Mus musculus [6] = assay: Mean life extension was determined in mice bearing Trypanosoma brucei rhodesiense (YTAT 1.1) after administration of 0.2 mmol/kg per dose; summary of the method: as §3
Mus musculus [7] = assay: Mean life extension was determined in mice bearing Trypanosoma brucei gambiense (TxTAT 1.0), after administration of 0.2 mmol/kg per dose; summary of the method: as §3
Mus musculus [8] = assay: Mean life extension was determined in mice bearing Trypanosoma brucei (M110) after administration of 0.2 mmol/kg per dose; summary of the method: as §3
Mus musculus [9] = assay: Mean life extension in mice bearing Trypanosoma rhodesiense, after ip administration at 0.5 mmol/kg dose; summary of the method: as §2
Mus musculus [10] = assay: Mean life extension in mice bearing Trypanosoma rhodesiense, after ip administration at 0.4 mmol/kg dose
Mus musculus [11] = assay: Mean life extension in mice bearing Trypanosoma rhodesiense, after ip administration at 0.9 mmol/kg dose; summary of the method: as §2
Mus musculus [12] = assay: as §1; summary of the method: as §2

Question: `CCNNCC.Cl.Cl` was tested. Which Mean life extension (Mus musculus [1]) did it give?
Answer: The Mean life extension was 0.

Question: `CNNC.Cl.Cl` was tested. Which Mean life extension (Mus musculus [1]) did it give?
Answer: Its Mean life extension is 4.

Question: With `CNN.Cl.Cl` as the compound, how does the Mean life extension (Mus musculus [2]) read?
Answer: The Mean life extension was 1.

Question: `CN(NC(=O)c1ccccc1)C(=O)c1ccccc1` was tested. Which Mean life extension (Mus musculus [1]) did it give?
Answer: Its Mean life extension is 0.

Question: With `O=S(=O)(NNS(=O)(=O)c1ccccc1)c1ccccc1` as the compound, how does the Mean life extension (Mus musculus [1]) read?
Answer: Its Mean life extension is 0.

Question: With `CN(NS(C)(=O)=O)S(C)(=O)=O` as the compound, how does the Mean life extension (Mus musculus [3]) read?
Answer: Its Mean life extension is 12.

Question: And the Mean life extension (Mus musculus [1])?
Answer: Its Mean life extension is 12.

Question: What about the Mean life extension (Mus musculus [4]) of the same compound?
Answer: The Mean life extension was >30.

Question: And the Mean life extension (Mus musculus [5])?
Answer: The Mean life extension was 12.

Question: What about the Mean life extension (Mus musculus [6]) of the same compound?
Answer: The Mean life extension was 12.

Question: And the Mean life extension (Mus musculus [7])?
Answer: Its Mean life extension is 13.

Question: And the Mean life extension (Mus musculus [8])?
Answer: The Mean life extension was 11.

Question: With `CN(NS(=O)(=O)c1ccccc1)S(=O)(=O)c1ccccc1` as the compound, how does the Mean life extension (Mus musculus [1]) read?
Answer: Its Mean life extension is 5.

Question: For `COc1ccc(S(=O)(=O)NN(C)S(C)(=O)=O)cc1`, which Mean life extension (Mus musculus [1]) is on record?
Answer: Its Mean life extension is 4.

Question: How did the Mean life extension (Mus musculus [9]) turn out when `CN(C)/N=N/c1[nH]cnc1C(N)=O` [DACARBAZINE] was run?
Answer: Its Mean life extension is >30.

Question: What about the Mean life extension (Mus musculus [1]) of the same compound?
Answer: Its Mean life extension is 6.

Question: Which Mean life extension (Mus musculus [2]) does the source give for `Cl.Cl.NN` [HYDRAZINE DIHYDROCHLORIDE] here?
Answer: Its Mean life extension is 0.

Question: Which Mean life extension (Mus musculus [1]) does the source give for `COS(C)(=O)=O` [METHANESULFONIC ACID METHYL ESTER] here?
Answer: Its Mean life extension is 1.

Question: For `CN(N=O)C(N)=O` [N-METHYL-N-NITROSUREA], which Mean life extension (Mus musculus [1]) is on record?
Answer: The Mean life extension was 8.

Question: What about the Mean life extension (Mus musculus [10]) of the same compound?
Answer: Its Mean life extension is >30.

Question: With `CNNCc1ccc(C(=O)NC(C)C)cc1` [PROCARBAZINE] as the compound, how does the Mean life extension (Mus musculus [1]) read?
Answer: Its Mean life extension is 5.

Question: What about the Mean life extension (Mus musculus [11]) of the same compound?
Answer: Its Mean life extension is >30.

Question: With `CN(N=O)C(=O)N[C@@H](C=O)[C@@H](O)[C@H](O)[C@H](O)CO` [STREPTOZOCIN] as the compound, how does the Mean life extension (Mus musculus [12]) read?
Answer: The Mean life extension was 4.

Question: `CCOS(=O)(=O)OCC` [SULFURIC ACID DIETHYL ESTER] was tested. Which Mean life extension (Mus musculus [1]) did it give?
Answer: The Mean life extension was 0.

Question: `COS(=O)(=O)OC` [SULFURIC ACID DIMETHYL ESTER] was tested. Which Mean life extension (Mus musculus [1]) did it give?
Answer: Its Mean life extension is 3.
